This passage reports IC50 and Activity results from ChEMBL document CHEMBL1811804, “Benzyl derivatives with in vitro binding affinity for human opioid and cannabinoid receptors from the fungus Eurotium repens” (J Nat Prod, 2011).

Assay type in all cases: cell-based
In assay [1] the target is T1, Cannabinoid receptor 1 (Homo sapiens, UniProt P21554). Kind of assay: Displacement of [3H]CP-55,940 from human CB1 receptor expressed in CHO-K1 cells after 90 mins by scintillation counting. An outline of the steps: (§1)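 Membranes from CHO-K1 cells stably expressing human CB1 or CB2, 10 μg per well, with 0.6 nM [3H]CP-55,940 in 50 mM Tris pH 7.4, 154 mM NaCl, 20 mM Di-Na-EDTA, 0.02% BSA; 37 °C for 90 min. Dose-response from 300 μM to 1.7 nM.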
T1 sequence (P21554 whole entry): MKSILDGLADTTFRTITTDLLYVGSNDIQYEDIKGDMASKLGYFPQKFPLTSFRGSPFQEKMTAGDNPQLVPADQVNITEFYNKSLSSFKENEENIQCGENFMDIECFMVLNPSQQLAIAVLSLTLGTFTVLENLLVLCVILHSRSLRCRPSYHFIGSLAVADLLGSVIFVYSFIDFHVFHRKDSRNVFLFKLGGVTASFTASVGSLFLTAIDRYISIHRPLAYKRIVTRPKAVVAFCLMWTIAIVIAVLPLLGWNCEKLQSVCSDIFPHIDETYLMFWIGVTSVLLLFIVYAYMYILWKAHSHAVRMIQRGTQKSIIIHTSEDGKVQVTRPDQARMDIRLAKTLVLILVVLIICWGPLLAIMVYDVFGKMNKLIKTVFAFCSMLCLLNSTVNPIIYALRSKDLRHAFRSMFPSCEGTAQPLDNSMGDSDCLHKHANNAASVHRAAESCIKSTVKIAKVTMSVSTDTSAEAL
(In general: Loss of bound radioactivity is the signal in a displacement assay; it reports binding, not function.)

Assay [2] addresses T2, Cannabinoid receptor 2 (Homo sapiens, UniProt P34972). Nature of the assay: Binding affinity at human CB2 receptor expressed in CHO-K1 cells at 10 uM. The gist of the method: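 CHO-K1 cells stably transfected with full-length human CB1 or CB2 cDNA, cultured in DMEM/F-12 with 10% FBS and G418 or hygromycin B. Membranes (10 μg) incubated with test compound at 10 μM final and 0.6 nM [3H]CP-55,940 in 50 mM Tris pH 7.4, 154 mM NaCl, 20 mM Di-Na-EDTA, 0.02% BSA, 37 °C, 90 min. Filtration, scintillation counting; nonspecific binding (1 μM CP-55,940) subtracted; % displacement.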

For assay [3], the target named is T2, Cannabinoid receptor 2. Kind of assay: Displacement of [3H]CP-55,940 from human CB2 receptor expressed in CHO-K1 cells after 90 mins by scintillation counting. The gist of the method:
as §1

Assay [4] addresses T3, Delta-type opioid receptor (Homo sapiens, UniProt P41143). Nature of the assay: Binding affinity at human delta opioid receptor expressed in CHO-K1 cells at 10 uM. The gist of the method:
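Opioid membrane binding with test compound at 10 μM final; radioligand and membrane amounts set from saturation experiments. Incubation 25 °C, 60 min, then rapid filtration through BSA-presoaked filters, buffer wash and scintillation counting.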

In assay [5] the target is T1, Cannabinoid receptor 1. Nature of the assay: Binding affinity at human CB1 receptor expressed in CHO-K1 cells at 10 uM.
Assay [6] concerns the target Mu-type opioid receptor (Homo sapiens, UniProt P35372). Kind of assay: Displacement of [3H]DAMGO from human mu opioid receptor expressed in CHO-K1 cells after 60 mins by scintillation counting. An outline of the steps: (§2)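 Opioid receptor membranes incubated with radioligand (amounts set from saturation experiments) at 25 °C for 60 min, test compound at 300 μM to 1.7 nM in dose-response. Rapid filtration through BSA-presoaked filters, scintillation counting; nonspecific binding (10 μM DPDPE, nor-binaltorphimine or DAMGO) subtracted. IC50 = concentration for 50% inhibition of 3H-ligand binding.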

For assay [7], the target named is Kappa-type opioid receptor (Homo sapiens, UniProt P41145). Nature of the assay: Displacement of [3H]nor-Binaltorphimine from human kappa opioid receptor expressed in CHO-K1 cells after 60 mins by scintillation counting. The gist of the method: as §2
Sequence of Kappa-type opioid receptor (P41145 whole entry): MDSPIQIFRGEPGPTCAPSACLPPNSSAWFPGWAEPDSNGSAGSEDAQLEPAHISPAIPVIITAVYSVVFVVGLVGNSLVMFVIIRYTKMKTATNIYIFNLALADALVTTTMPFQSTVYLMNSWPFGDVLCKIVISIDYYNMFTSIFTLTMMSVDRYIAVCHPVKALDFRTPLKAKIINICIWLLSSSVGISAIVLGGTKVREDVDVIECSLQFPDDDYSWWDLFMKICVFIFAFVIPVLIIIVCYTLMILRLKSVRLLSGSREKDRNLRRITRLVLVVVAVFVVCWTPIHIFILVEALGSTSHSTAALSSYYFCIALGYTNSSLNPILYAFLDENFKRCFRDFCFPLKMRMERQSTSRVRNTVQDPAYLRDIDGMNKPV
Assay [8] concerns the target T3, Delta-type opioid receptor. Kind of assay: Displacement of [3H]DPDPE from human delta opioid receptor expressed in CHO-K1 cells after 60 mins by scintillation counting. The gist of the method:
as §2

T3 sequence (P41143 whole entry): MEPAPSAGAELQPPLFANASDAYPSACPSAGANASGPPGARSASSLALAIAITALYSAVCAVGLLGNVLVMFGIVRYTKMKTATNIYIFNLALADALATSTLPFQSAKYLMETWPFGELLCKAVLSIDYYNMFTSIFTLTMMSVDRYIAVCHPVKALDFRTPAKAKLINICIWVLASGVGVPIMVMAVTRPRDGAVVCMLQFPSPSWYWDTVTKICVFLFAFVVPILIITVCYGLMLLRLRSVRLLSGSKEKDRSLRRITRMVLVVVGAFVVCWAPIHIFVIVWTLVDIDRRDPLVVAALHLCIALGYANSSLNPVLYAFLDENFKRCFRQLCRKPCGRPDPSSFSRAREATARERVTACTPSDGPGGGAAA
T2 sequence (P34972 whole entry): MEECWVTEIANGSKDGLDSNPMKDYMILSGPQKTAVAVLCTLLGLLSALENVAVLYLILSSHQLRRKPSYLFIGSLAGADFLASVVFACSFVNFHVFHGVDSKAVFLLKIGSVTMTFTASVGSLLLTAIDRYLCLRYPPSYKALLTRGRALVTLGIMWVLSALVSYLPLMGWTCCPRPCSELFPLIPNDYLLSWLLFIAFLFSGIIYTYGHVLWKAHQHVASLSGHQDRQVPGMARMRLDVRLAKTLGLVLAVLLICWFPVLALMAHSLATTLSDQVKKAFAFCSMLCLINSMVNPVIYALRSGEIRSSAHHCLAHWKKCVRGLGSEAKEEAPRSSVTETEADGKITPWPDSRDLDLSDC
Sequence of Mu-type opioid receptor (P35372 whole entry): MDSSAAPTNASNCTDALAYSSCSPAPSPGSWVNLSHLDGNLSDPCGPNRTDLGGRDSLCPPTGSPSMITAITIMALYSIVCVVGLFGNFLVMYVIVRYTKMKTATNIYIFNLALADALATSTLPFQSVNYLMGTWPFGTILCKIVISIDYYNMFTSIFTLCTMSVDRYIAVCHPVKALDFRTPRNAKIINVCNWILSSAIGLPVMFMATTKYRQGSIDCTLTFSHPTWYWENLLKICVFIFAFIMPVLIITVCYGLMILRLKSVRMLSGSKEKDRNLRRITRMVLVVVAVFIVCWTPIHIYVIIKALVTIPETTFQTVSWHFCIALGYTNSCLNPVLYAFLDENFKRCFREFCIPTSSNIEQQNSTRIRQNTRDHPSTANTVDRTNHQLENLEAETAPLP

Turning to `C/C=C/C=C/C=C/c1c(O)cc(CC=C(C)C)c(O)c1C=O` [AUROGLAUCIN], the IC50 was found to be 15.2 µM in assay [1] and 19.9 µM in assay [3]. Also, the Activity in assay [2] was 43.1%; in assay [4], under 40%; in assay [5], 62.6%.

`CCC/C=C/c1cc2c(C=O)c(O)c(CC=C(C)C)cc2o1`: the Activity in assay [2], in assay [4] and in assay [5] was under 40% throughout.

`Cc1c(O)cc(O)c2c1COC2=O`: the Activity in assay [2], in assay [4] and in assay [5] was under 40% in each case.

With `CCCCC/C=C/c1c(O)cc(CC=C(C)C)c(O)c1C=O` [TETRAHYDROAUROGLAUCIN], the Activity in assay [2], in assay [4] and in assay [5] was under 40% throughout. Besides, in assay [6], the IC50 was 7.2 µM.

Regarding `CCCCC/C=C/c1c(O)cc(CC=C(C)C)c2c1CC(O)O2` (stereo not given), the IC50 in assay [7] stood at 32.4 µM. In assay [4], the Activity was under 40%.

As for `CCCCC/C=C/c1c(O)cc(CC=C(C)C)c(O)c1CO`, the IC50 in assay [8] amounted to 5.4 µM. Further, the Activity in assay [2] is under 40%; in assay [4] it was 62.2%; in assay [5], under 40%.

`CCCCCCCc1c(O)cc(CC=C(C)C)c(O)c1C=O`: the Activity in assay [2] was under 40%; in assay [4] it was 52.5%; in assay [5], under 40%.

On to `CCC/C=C/C=C/c1c(O)cc(CC=C(C)C)c(O)c1C=O`, for which the Activity in assay [2], in assay [4] and in assay [5] was under 40% each time.

For the compound `C=CC(C)(C)c1[nH]c2c(CC=C(C)C)cc(CC=C(C)C)cc2c1C[C@@H]1NC(=O)[C@H](C)NC1=O`, the Activity in assay [2], in assay [4] and in assay [5] was under 40% throughout.

Usually IC50 stands for the point on the concentration scale where inhibition reaches its midpoint. A low value points to greater potency in that assay.
